Reference: ChEMBL document CHEMBL6092224, “The Discovery and Preclinical Profile of ALG-000184, a Prodrug of the Potent Hepatitis B Virus Capsid Assembly Modulator ALG-001075” (J Med Chem, 2024)
Blank lines part the entries; values can stand above or below the compound they belong to. Activity calls are given as the source filed them. The calls are words filed in the database; no cut-off is given here.

Legend:
[1] = molecular target: Solute carrier family 22 member 6 (Homo sapiens, UniProt Q4U2R8); assay: Inhibition of OAT1 (unknown origin) transfected in HEK293 cells; type: cell-based
How it was run: (§1)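 HEK-293 cells transfected with the uptake transporter; uptake of known probe substrates measured with test compound at eight concentrations (0.0229–50.0 μM or 0.0457–100 μM); inhibition at each concentration used to calculate IC50.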

[2] = Plasma protein binding in Cynomolgous monkey at 2 uM incubated for 4 to 24 hrs by equilibrium dialysis method; type: ADME, cell-free, Macaca fascicularis; conditions: cynomolgus monkey, time 4-24 hrs, read-out: PPB (converted)
How it was run: (§2)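 Rapid equilibrium dialysis in mouse, rat, dog, monkey or human plasma for 4 or 24 h at 2 μM.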

[3] = Plasma protein binding in mouse at 2 uM incubated for 4 to 24 hrs by equilibrium dialysis method; type: ADME, cell-free; conditions: time 4-24 hrs, read-out: PPB; how it was run: as §2
[4] = Stability in simulated intestinal fluid for >24 hrs; type: physicochemical; conditions: simulated gi fluid
How it was run: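 Stability tested in simulated gastric fluid containing pepsin and simulated intestinal fluid containing pancreatin.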

[5] = Prodrug conversion in Beagle dog assessed as formation of N-(3-cyano-4-fluorophenyl)-4-(2-((3-ethynyloxetan-3-yl)amino)-2-oxoacetyl)-1,3,5-trimethyl-1H-pyrrole-2-carboxamide metabolite at 6.3 mg/kg, po measured for 24 hrs; type: ADME, organism-based, Canis lupus familiaris; conditions: in vivo
How it was run: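 Single oral prodrug dose at molar equivalent of 30 mg/kg (rats) or […] of parent in 95% PEG 400/5% copovidone; whole blood collected into 4 volumes 75% MeOH/25% acetonitrile, centrifuged, parent quantified by LC-MS/MS; noncompartmental PK analysis.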

[6] = Plasma protein binding in rat at 2 uM incubated for 4 to 24 hrs by equilibrium dialysis method; type: ADME, cell-free; conditions: time 4-24 hrs, read-out: PPB (converted); how it was run: as §2
[7] = Cytotoxicity against human HepG2.117 cells assessed as cell viability upto 50 uM; type: toxicity, cell-based; conditions: hepg2.117, 50 µM
[8] = AUC (infinity) in Sprague-Dawley rat at 1 mg/kg, iv by LC-MS/MS analysis; type: ADME, organism-based; conditions: in vivo
How it was run: (§3)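 Single dose to fasted male C57BL6 mice, Sprague-Dawley rats, beagle dogs and cynomolgus monkeys, either IV at 1 mg/kg or PO as a solution at 5 mg/kg, in 80% PEG 400 in water. Plasma concentrations were measured by LC-MS/MS. PK parameters come from noncompartmental analysis using nominal doses and nominal sampling times.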

[9] = Tmax in Cynomolgous monkey at 5 mg/kg, po by LC-MS/MS analysis; type: ADME, organism-based, Macaca fascicularis; conditions: cynomolgus monkey, in vivo
How it was run: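 Fasted males (C57BL6 mice, Sprague−Dawley rats, beagle dogs, cynomolgus monkeys) given a single oral solution dose of 5 mg/kg in 80% PEG 400 in water. Plasma sampled over time, analysed by LC-MS/MS. Noncompartmental analysis used nominal doses and nominal sampling times.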

Mus musculus = assay: Effect on HBeAg level in C57BL/6 mouse infected with AAV-Hepatitis B virus at 15 to 50 mg/kg, po qd for 56 days followed by induction of compound washout period for 14 days; type: functional, organism-based; conditions: dose 15-50 mg/kg, time 70.0 day
Cytochrome P450 3A4 = Cytochrome P450 3A4 (Homo sapiens, UniProt P08684); assay: Induction of CYP3A4 (unknown origin) in human hepatocytes upto 30 uM; type: ADME, cell-based, Hepatocyte
[10] = Half life in Beagle dog at 1 mg/kg, iv by LC-MS/MS analysis; type: ADME, organism-based, Canis lupus familiaris; conditions: in vivo; how it was run: as §3
[11] = Half life in Cynomolgous monkey at 5 mg/kg, po by LC-MS/MS analysis; type: ADME, organism-based, Macaca fascicularis; conditions: cynomolgus monkey, in vivo; how it was run: as §3
[12] = Oral bioavailability in C57BL/6J mouse at 5 mg/kg by LC-MS/MS analysis; type: ADME, organism-based; conditions: in vivo
How it was run: (§4)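 Fasted male C57BL6 mice, Sprague–Dawley rats, beagle dogs, cynomolgus monkeys; single IV dose 1 mg/kg or PO solution 5 mg/kg in 80% PEG 400 in water; plasma concentrations measured, noncompartmental analysis with nominal doses and times; F from PO vs IV AUC.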

[13] = molecular target: Organic anion transporter 3 (Homo sapiens, UniProt Q8TCC7); assay: Inhibition of OAT3 (unknown origin) transfected in HEK293 cells; type: cell-based; how it was run: as §1
[14] = Cmax in Sprague-Dawley rat at 5 mg/kg, po by LC-MS/MS analysis; type: ADME, organism-based; conditions: in vivo; how it was run: as §3
[15] = Half life in Sprague-Dawley rat at 5 mg/kg, po by LC-MS/MS analysis; type: ADME, organism-based; conditions: in vivo; how it was run: as §3
Cav1.2 = assay: Inhibition of Cav1.2 (unknown origin) expressed in mammalian cells at 10 uM by automated patch-clamp method; type: toxicity, cell-based, Homo sapiens; conditions: mammalian cells expressing Cav1.2
How it was run: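 Currents of hERG, Nav1.5 or Cav1.2 channels expressed in mammalian cells recorded by automated patch clamp (QPatch 48) at room temperature.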

[16] = Plasma protein binding in rat at 1 uM incubated for 4 to 24 hrs by equilibrium dialysis method; type: ADME, cell-free; conditions: time 4-24 hrs, read-out: PPB (converted)
How it was run: (§5)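 Rapid equilibrium dialysis in mouse, rat, dog, monkey or human plasma for 4 or 24 h; test concentrations 1, […].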

[17] = molecular target: Organic anion transporter 1 (Homo sapiens); assay: Inhibition of OAT1 (unknown origin) transfected in HEK293 cells
[18] = molecular target: Broad substrate specificity ATP-binding cassette transporter ABCG2 (Homo sapiens, UniProt Q9UNQ0); assay: Inhibition of BCRP in human Caco-2 cells using estrone 3-sulfate as substrate; type: cell-based
How it was run: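 Inhibition of estrone 3-sulfate (5.00 μM) transport in Caco-2 cells was measured at eight concentrations (0.0229–50.0 μM or 0.0457–100 μM). Percent inhibition relative to vehicle control was used to calculate IC50.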

[19] = Ratio of drug concentration in blood to plasma in human at 5 uM incubated for 60 mins; type: ADME, cell-free
How it was run: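 Compound at 5 μM in whole blood of each species, 37 ± 1 °C for 60 min; blood-to-plasma ratio and red blood cell partitioning determined.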

[20] = Oral bioavailability in Cynomolgous monkey at 5 mg/kg by LC-MS/MS analysis; type: ADME, organism-based, Macaca fascicularis; conditions: cynomolgus monkey, in vivo; how it was run: as §4
[21] = Volume of distribution at steady state in Sprague-Dawley rat at 1 mg/kg, iv by LC-MS/MS analysis; type: ADME, organism-based; conditions: in vivo, read-out: Vdss
How it was run: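 Fasted males (C57BL6 mice, Sprague−Dawley rats, beagle dogs, cynomolgus monkeys) given a single IV dose of 1 mg/kg in 80% PEG 400 in water. Plasma concentrations measured by LC-MS/MS. Vss derived by noncompartmental analysis using nominal dose and nominal sampling times.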

[22] = Clearance in Beagle dog at 1 mg/kg, iv by LC-MS/MS analysis; type: ADME, organism-based, Canis lupus familiaris; conditions: in vivo; how it was run: as §3
[23] = Toxicity in C57BL/6 mouse infected with AAV-Hepatitis B virus assessed as change in ALT level at 15 mg/kg, po bid for 56 days followed by induction of compound washout period for 14 days; type: organism-based; conditions: in vivo, 1680 h, time 70 day
[24] = Plasma protein binding in human at 1 uM incubated for 4 to 24 hrs by equilibrium dialysis method; type: ADME, cell-free; conditions: time 4-24 hrs, read-out: PPB (converted); how it was run: as §5
[25] = Toxicity in C57BL/6 mouse infected with AAV-Hepatitis B virus assessed as change in body weight at 15 to 50 mg/kg, po qd for 56 days followed by induction of compound washout period for 14 days; type: organism-based; conditions: in vivo, 1680 h, dose 15-50 mg/kg, time 70 day
Bile salt export pump = Bile salt export pump (Homo sapiens, UniProt O95342); assay: Inhibition of BSEP (unknown origin) transfected in HEK293 cells; type: cell-based
Chain of Bile salt export pump (O95342 whole entry): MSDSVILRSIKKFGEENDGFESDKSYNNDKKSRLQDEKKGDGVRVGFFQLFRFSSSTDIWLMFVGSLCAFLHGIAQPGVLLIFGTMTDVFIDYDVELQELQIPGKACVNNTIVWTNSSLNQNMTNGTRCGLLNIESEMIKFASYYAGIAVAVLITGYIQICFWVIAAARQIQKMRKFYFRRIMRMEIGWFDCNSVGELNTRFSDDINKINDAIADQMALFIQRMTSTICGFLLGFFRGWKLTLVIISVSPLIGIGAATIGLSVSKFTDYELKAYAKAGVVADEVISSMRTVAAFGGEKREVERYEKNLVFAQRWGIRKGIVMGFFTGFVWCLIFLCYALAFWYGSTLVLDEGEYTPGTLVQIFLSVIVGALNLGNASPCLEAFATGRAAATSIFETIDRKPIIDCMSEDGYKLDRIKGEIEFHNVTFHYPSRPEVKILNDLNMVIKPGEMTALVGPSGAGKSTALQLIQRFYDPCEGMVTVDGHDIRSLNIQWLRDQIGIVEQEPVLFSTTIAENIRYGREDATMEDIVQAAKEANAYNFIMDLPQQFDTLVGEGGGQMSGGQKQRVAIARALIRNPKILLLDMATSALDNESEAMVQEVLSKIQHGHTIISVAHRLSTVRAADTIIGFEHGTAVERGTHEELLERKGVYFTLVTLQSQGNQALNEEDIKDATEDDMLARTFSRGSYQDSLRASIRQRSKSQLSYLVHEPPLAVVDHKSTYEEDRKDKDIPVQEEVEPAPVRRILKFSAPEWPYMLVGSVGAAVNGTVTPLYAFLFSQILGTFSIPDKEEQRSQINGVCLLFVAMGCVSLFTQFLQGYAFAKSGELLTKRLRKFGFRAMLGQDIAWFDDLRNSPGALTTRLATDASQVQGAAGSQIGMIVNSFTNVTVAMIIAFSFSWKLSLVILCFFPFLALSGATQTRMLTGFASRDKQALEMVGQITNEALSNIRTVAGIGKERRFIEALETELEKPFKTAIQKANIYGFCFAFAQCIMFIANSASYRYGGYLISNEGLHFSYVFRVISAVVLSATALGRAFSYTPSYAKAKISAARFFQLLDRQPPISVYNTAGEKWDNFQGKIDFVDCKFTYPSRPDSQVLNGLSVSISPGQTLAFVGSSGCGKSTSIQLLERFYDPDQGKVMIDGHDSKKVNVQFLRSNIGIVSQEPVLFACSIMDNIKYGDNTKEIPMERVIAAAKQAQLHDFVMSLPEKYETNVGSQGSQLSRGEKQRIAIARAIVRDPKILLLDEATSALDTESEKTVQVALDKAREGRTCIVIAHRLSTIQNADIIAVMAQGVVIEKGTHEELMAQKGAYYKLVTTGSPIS

Chain of Cytochrome P450 3A4 (P08684 whole entry): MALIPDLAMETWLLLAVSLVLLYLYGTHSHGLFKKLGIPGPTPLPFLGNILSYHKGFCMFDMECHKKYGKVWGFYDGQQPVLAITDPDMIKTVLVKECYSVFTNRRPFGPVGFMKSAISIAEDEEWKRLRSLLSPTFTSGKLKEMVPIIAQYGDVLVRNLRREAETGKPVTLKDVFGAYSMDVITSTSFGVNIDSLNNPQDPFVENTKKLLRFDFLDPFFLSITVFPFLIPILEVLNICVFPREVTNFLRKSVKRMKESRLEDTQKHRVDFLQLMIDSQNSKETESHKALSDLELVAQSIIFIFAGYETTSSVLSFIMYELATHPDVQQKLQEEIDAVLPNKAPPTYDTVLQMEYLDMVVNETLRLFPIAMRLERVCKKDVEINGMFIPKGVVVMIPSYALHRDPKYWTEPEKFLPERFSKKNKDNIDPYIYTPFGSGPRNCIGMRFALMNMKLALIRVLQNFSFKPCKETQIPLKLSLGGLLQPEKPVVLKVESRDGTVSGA
Chain of Broad substrate specificity ATP-binding cassette transporter ABCG2 (Q9UNQ0 whole entry): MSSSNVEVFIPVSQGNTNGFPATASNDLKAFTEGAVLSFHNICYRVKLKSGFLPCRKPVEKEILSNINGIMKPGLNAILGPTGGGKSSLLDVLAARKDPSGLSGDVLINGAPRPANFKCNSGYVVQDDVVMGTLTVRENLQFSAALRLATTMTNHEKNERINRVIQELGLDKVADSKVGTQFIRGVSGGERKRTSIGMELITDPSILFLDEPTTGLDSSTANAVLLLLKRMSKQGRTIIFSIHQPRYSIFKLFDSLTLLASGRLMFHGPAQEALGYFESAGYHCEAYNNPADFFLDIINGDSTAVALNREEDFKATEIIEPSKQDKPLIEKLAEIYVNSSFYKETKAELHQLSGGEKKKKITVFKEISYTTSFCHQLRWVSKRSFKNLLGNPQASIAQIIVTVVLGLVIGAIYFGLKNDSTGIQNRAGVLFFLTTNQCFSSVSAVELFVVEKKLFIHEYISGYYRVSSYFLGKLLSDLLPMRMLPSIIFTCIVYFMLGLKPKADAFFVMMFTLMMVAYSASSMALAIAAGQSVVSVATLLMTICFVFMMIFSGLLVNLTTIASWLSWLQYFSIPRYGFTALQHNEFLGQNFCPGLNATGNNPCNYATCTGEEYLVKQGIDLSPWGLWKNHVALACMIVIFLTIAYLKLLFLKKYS
Chain of Solute carrier family 22 member 6 (Q4U2R8 whole entry): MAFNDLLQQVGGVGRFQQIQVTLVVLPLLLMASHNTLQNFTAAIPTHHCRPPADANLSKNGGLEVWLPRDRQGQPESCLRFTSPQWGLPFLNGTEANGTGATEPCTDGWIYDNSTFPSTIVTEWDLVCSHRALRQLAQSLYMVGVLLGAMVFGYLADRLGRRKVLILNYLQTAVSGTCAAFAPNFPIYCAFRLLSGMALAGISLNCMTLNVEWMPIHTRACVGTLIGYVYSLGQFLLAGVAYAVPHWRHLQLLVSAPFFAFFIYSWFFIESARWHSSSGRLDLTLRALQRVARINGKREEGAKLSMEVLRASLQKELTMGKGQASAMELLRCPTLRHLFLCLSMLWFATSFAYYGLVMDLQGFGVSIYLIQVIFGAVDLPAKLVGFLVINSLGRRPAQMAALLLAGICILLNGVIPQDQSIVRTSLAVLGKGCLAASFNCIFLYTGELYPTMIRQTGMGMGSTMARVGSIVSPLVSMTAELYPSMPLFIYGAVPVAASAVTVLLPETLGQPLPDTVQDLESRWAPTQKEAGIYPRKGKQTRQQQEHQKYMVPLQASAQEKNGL
Chain of Organic anion transporter 3 (Q8TCC7 whole entry): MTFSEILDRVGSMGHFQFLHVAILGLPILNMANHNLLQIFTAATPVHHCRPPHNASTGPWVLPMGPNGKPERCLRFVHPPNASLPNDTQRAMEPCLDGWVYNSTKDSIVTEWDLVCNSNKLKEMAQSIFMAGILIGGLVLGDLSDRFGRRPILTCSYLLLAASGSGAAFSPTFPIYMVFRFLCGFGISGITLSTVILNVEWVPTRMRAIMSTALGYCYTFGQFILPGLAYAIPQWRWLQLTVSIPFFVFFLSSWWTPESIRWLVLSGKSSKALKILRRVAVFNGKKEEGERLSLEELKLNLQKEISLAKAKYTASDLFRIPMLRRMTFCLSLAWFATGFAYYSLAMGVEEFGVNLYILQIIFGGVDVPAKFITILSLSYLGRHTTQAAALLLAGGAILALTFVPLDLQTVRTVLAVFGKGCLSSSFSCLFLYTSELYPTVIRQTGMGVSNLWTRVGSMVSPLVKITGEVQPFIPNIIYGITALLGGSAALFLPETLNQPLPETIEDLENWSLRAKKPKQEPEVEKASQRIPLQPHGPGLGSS

IC50 [1]: 10.8 µM
fraction unbound at 2 µM [2]: 0.126
fraction unbound at 2 µM [3]: 0.0913
Stability [4]: Stable
Drug metabolism [5]: metabolite_detected
fraction unbound at 2 µM [6]: 0.025
SMILES: C#CC1(N(COP(=O)([O-])[O-])C(=O)C(=O)c2c(C)c(C(=O)Nc3ccc(F)c(C#N)c3)n(C)c2C)COC1.[Na+].[Na+]

SMILES: C#CC1(NC(=O)C(=O)c2c(C)c(C(=O)Nc3ccc(F)c(C#N)c3)n(C)c2C)COC1
Activity [7]: Non-toxic
AUC(0-inf) [8]: 2780 ng·h/mL
Tmax [9]: 1.17 h
Activity (Mus musculus): inactive
Activity (Cytochrome P450 3A4): Not_active
half-life [10]: 383 min
half-life [11]: 864 min
bioavailability [12]: 115%
IC50 [13]: > 11.8 µM
Cmax [14]: 1830 ng/mL
half-life [15]: 130 min
IC50 (Cav1.2): > 10 µM
fraction unbound at 1 µM [16]: 0.211
IC50 [17]: > 11.8 µM
IC50 [18]: > 11.8 µM
blood plasma ratio at 1 h, 5 µM [19]: 0.73
bioavailability [20]: 19.6%
Vd [21]: 0.5 L/kg
clearance [22]: 1.97 mL/min/kg
Activity [23]: Non-toxic
fraction unbound at 1 µM [24]: 0.191
Activity [25]: Non-toxic
IC50 (Bile salt export pump): > 11.8 µM
